Among the data in ChEMBL document CHEMBL1833901, “MDM2-p53 protein-protein interaction inhibitors: a-ring substituted isoindolinones” (Bioorg Med Chem Lett, 2011) are IC50, GI50 and Activity values, retold here.

The source made the active and inactive calls. No cut-off for these calls is given here.

Experiment [1] concerns the target Tumour suppressor p53/oncoprotein Mdm2 (Homo sapiens, UniProt Q00987). Briefly: Inhibition of human MDM2-p53 interaction after 20 mins by […] method. Format: protein assay.
In another experiment the test system is A2780. Briefly: Growth inhibition of human A2780 cells expressing MDM2 by SRB assay. Format: functional.
Experiment [2] relates to HCT-116. Description: Growth inhibition of p53 deficient human HCT116 cells expressing MDM2 by SRB assay. It is filed as functional.
Experiment [3] has as its system HCT-116. Description: Growth inhibition of human HCT116 cells expressing MDM2 by SRB assay. It is filed as functional.
Experiment [4] has as its system SJSA-1. Description: Growth inhibition of human SJSA1 cells expressing MDM2 by SRB assay. Format: functional. Put shortly:
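Growth inhibition assayed in the MDM2-amplified cell line SJSA-1. Values are the mean of at least three determinations ± SE.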

Experiment [5] can be described thus: Growth inhibition of human A2780/CP70 cells expressing isogenically paired p53 mutant by SRB assay. Format: functional.
Experiment [6] concerns SJSA-1. Briefly: Increase of MDM2 expression in human SJSA1 cells after 6 hrs by Western blotting. Format: functional, cell-based.
Experiment [7] deals with SJSA-1. Description: Increase of P21 protein level in human SJSA1 cells after 6 hrs by Western blotting. Format: functional, cell-based.
Experiment [8] concerns SJSA-1. Briefly: Increase of P53 expression in human SJSA1 cells after 6 hrs by Western blotting. Format: functional, cell-based.
The test system of experiment [9] is SJSA-1. Briefly: Increase of P53 expression in human SJSA1 cells at 5 to 10 uM after 6 hrs by Western blotting. It is filed as functional, cell-based.
The subject of experiment [10] is SJSA-1. Briefly: Increase of MDM2 expression in human SJSA1 cells at 5 to 10 uM after 6 hrs by Western blotting. Format: functional, cell-based.
Experiment [11] concerns SJSA-1. Briefly: Increase of P21 protein level in human SJSA1 cells at 5 to 10 uM after 6 hrs by Western blotting. Format: functional, cell-based.

Sequence of Tumour suppressor p53/oncoprotein Mdm2 (P04637 whole entry): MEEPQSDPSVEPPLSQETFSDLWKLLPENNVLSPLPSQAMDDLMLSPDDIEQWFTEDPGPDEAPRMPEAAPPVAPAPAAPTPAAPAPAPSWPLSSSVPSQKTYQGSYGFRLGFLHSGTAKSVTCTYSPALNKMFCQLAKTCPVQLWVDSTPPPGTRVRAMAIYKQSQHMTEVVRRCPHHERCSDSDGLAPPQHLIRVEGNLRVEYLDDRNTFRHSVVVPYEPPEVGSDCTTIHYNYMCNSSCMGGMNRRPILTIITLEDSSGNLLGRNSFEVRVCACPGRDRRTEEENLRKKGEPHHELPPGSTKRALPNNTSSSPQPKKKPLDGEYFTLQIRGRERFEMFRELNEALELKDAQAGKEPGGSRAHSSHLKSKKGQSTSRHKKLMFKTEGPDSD
Sequence of Tumour suppressor p53/oncoprotein Mdm2 (Q00987 whole entry): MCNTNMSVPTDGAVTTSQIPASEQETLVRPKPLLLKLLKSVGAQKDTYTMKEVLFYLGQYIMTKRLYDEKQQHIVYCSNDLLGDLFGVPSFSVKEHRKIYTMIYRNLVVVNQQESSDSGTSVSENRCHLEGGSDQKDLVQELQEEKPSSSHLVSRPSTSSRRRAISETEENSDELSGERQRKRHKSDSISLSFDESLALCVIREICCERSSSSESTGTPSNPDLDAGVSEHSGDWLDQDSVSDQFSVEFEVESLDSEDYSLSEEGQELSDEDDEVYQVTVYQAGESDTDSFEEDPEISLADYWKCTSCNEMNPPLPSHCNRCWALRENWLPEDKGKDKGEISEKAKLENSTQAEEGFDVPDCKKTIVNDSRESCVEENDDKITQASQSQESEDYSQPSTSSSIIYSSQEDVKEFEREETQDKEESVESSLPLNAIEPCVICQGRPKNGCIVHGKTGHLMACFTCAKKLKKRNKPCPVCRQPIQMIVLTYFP

`O=C1c2cccc(Cl)c2C(OCC2(CO)CC2)(c2ccc(Cl)cc2)N1Cc1ccc(S(=O)(=O)C(F)(F)F)cc1` (stereo not drawn) showed an IC50 in experiment [1] of 9 µM.
With `O=C1C2=C(CCCC2)C(OCC2(CO)CC2)(c2ccc(Cl)cc2)N1Cc1ccc([N+](=O)[O-])cc1` (stereo not drawn), the IC50 in [1] was 3.47 µM.
In experiment [1], `CC1=C(C)C(OCC2(CO)CC2)(c2ccc(Cl)cc2)N(Cc2ccccc2)C1=O` (stereo not drawn) registered a half-maximal inhibitory concentration (IC50) of 3.45 µM.
As for `CCCN1C(=O)C(C)=C(C)C1(OCC1(CO)CC1)c1ccc(Cl)cc1` (stereo not drawn), in experiment [1], half-maximal inhibition (IC50) required 8.9 µM.
On to `CC(C)(C)C[C@H]1N[C@@H](C(=O)NCCN2CCOCC2)[C@H](c2cccc(Cl)c2F)[C@@]12C(=O)Nc1cc(Cl)ccc12`, for which the GI50 in the experiment with A2780 (Homo sapiens, A2780) came to 1.19 µM; with HCT-116 [2] (Homo sapiens, HCT-116) it was 11.8 µM; in the experiment with HCT-116 [3] (Homo sapiens, HCT-116), 1.3 µM; in the experiment on SJSA-1 [4] (Homo sapiens, SJSA-1), 0.55 µM; in [5] (Homo sapiens, A2780/CP70), 15.1 µM.
Regarding `O=C1c2cccc(Cl)c2C(OCC2(CO)CC2)(c2ccc(Cl)cc2)N1Cc1ccc([N+](=O)[O-])cc1` (racemic) [listing 1 of 2 here], the GI50 with A2780 was 4.2 µM; in the experiment with HCT-116 [2], 14.9 µM; in the experiment on HCT-116 [3] it was 6 µM; in the experiment with SJSA-1 [4], 6 µM; in [5], 15.9 µM.
For `O=C1c2cccc(Cl)c2C(OCC2(CO)CC2)(c2ccc(Cl)cc2)N1Cc1ccc([N+](=O)[O-])cc1` (racemic) [listing 2 of 2 here], the Activity entry in the experiment on SJSA-1 [6], with SJSA-1 [7] and in the experiment with SJSA-1 [8] was “Dose-dependent effect” throughout.
Regarding `O=C1c2cccc(Cl)c2C(OCC2(CO)CC2)(c2ccc(Cl)cc2)N1Cc1ccc([N+](=O)[O-])cc1` (single isomer, unassigned; (+)) [listing 1 of 2 here], the GI50 in the experiment with A2780 was determined as 7.7 µM; in the experiment with HCT-116 [2] it was 14.4 µM; with HCT-116 [3], 12.3 µM; in the experiment with SJSA-1 [4], 12.2 µM; in experiment [5], 14.5 µM.
`O=C1c2cccc(Cl)c2C(OCC2(CO)CC2)(c2ccc(Cl)cc2)N1Cc1ccc([N+](=O)[O-])cc1` (single isomer, unassigned; (+)) [listing 2 of 2 here]: the outcome in the experiment with SJSA-1 [9], in the experiment with SJSA-1 [10] and in the experiment on SJSA-1 [11] was inactive.
With `O=C1c2cccc(Cl)c2C(OCC2(CO)CC2)(c2ccc(Cl)cc2)N1Cc1ccc([N+](=O)[O-])cc1` (single isomer, unassigned; (-)) [listing 1 of 2 here], the concentration for 50% growth inhibition (GI50) amounted to 3.3 µM with A2780; 12.5 µM in the experiment on HCT-116 [2] (Homo sapiens, HCT-116); 3.7 µM in the experiment with HCT-116 [3]; 3.7 µM in the experiment on SJSA-1 [4]; 13.6 µM in experiment [5] (Homo sapiens, A2780/CP70).
Consider `O=C1c2cccc(Cl)c2C(OCC2(CO)CC2)(c2ccc(Cl)cc2)N1Cc1ccc([N+](=O)[O-])cc1` (single isomer, unassigned; (-)) [listing 2 of 2 here], for which the Activity entry with SJSA-1 [6], in the experiment with SJSA-1 [7] and with SJSA-1 [8] was “Dose-dependent effect” in each case.
Consider `COc1ccc(C2=N[C@@H](c3ccc(Cl)cc3)[C@@H](c3ccc(Cl)cc3)N2C(=O)N2CCNC(=O)C2)c(OC(C)C)c1` [NUTLIN-3], for which the GI50 in the experiment with A2780 (Homo sapiens, A2780) came out at 1.6 µM; with HCT-116 [2] (Homo sapiens, HCT-116), 25.6 µM; in the experiment with HCT-116 [3] (Homo sapiens, HCT-116) it was 2.1 µM; with SJSA-1 [4] (Homo sapiens, SJSA-1) it was 1.3 µM; in experiment [5] (Homo sapiens, A2780/CP70) it was 20.4 µM.
